Data: ChEMBL document CHEMBL2311526, “Phthalazinone inhibitors of inosine-5'-monophosphate dehydrogenase from Cryptosporidium parvum” (Bioorg Med Chem Lett, 2013)
The source made the active and inactive calls. The rule behind the calls is not given here.

What was measured:
[1] = biological target: T1, Inosine-5'-monophosphate dehydrogenase (Cryptosporidium parvum, UniProt Q8T6T2); assay: Inhibition of recombinant Cryptosporidium parvum IMPDH assessed as production of NADH by fluorescence assay in presence of 0.05% BSA
T1 sequence (Q8T6T2 whole entry): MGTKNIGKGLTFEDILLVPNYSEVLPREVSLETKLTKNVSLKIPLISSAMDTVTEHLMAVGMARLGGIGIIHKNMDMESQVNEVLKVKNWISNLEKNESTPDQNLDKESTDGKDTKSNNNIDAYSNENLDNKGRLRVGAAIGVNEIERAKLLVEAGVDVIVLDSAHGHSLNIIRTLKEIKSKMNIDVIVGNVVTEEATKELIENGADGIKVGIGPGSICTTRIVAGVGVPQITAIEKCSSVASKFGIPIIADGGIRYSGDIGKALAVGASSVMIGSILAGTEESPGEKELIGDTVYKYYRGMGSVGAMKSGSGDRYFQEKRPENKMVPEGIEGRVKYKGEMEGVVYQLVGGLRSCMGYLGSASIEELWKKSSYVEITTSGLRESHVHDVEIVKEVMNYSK
In short: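 Enzyme inhibition was measured with 0.05% fatty acid free BSA added, to assess non-specific binding.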

[2] = biological target: T1, Inosine-5'-monophosphate dehydrogenase; assay: Inhibition of recombinant Cryptosporidium parvum IMPDH assessed as production of NADH by fluorescence assay
Toxoplasma gondii [3] = assay: Selectivity ratio for EC50 for wild type Toxoplasma gondii to EC50 for Cryptosporidium parvum IMPDH expressing Toxoplasma gondii; format: functional
Toxoplasma gondii [4] = assay: Antiparasitic activity against Cryptosporidium parvum IMPDH expressing Toxoplasma gondii assessed as growth inhibition; format: functional, organism-based
Toxoplasma gondii [5] = assay: Antiparasitic activity against wild type Toxoplasma gondii assessed as growth inhibition; format: functional, organism-based
[6] = biological target: T2, Inosine-5'-monophosphate dehydrogenase (Cryptosporidium parvum) (UniProt Q8T6T2); assay: Mixed type inhibition of recombinant Cryptosporidium parvum IMPDH with respect to NAD+
T2 sequence (whole entry): T1 sequence (Q8T6T2 whole entry)

Cryptosporidium parvum = assay: Antiparasitic activity against Cryptosporidium parvum infected in IL12 knockout mouse model at 250 mg/kg, po for 7 days; format: functional, organism-based; set-up: dose 250 mg/kg
In short: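 IL12 knockout mice were inoculated with 1,000 oocysts and, from 4 h post-infection, dosed by gavage once daily for 7 days at 250 mg/kg in 10% DMSO/corn oil. Controls were vehicle and paromomycin 2000 mg/kg. Oocysts from feces (days 0, 4, 7) were purified on sucrose gradients, stained 20 min with FITC-labelled OW50 antibody, and counted by flow cytometry, with ANOVA.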

Liver = assay: Half life in mouse liver microsomes; format: ADME, Microsome
[7] = biological target: T2, Inosine-5'-monophosphate dehydrogenase (Cryptosporidium parvum); assay: Pure noncompetitive inhibition of recombinant Cryptosporidium parvum IMPDH with respect to NAD+

Row | Structure (SMILES) | IC50 [1] | IC50 [2] | also measured
1 | Cc1cc(NC(=O)Cc2nn(C)c(=O)c3ccccc23)ccc1Br | 140 nM | 70 nM | –
2 | Cn1nc(CC(=O)Nc2ccc(C#N)c(C#N)c2)c2ccccc2c1=O | > 2500 nM | > 2500 nM | –
3 | Cn1nc(CC(=O)Nc2ccc(C#N)c(Cl)c2)c2ccccc2c1=O | 470 nM | 290 nM | –
4 | CCOc1ccc(NC(=O)Cc2nn(C)c(=O)c3ccccc23)cc1 | – | > 5000 nM | –
5 | Cc1ccc(NC(=O)Cc2nn(C)c(=O)c3ccccc23)cc1 | – | > 5000 nM | –
6 | Cn1nc(CC(=O)Nc2ccc(Br)c(Cl)c2)c2ccccc2c1=O | 75 nM | 30 nM | –
7 | Cn1nc(CC(=O)Nc2cc(Cl)cc(Cl)c2)c2ccccc2c1=O | – | > 5000 nM | –
8 | Cn1nc(CC(=O)NC(C)(C)C)c2ccccc2c1=O | – | > 5000 nM | –
9 | O=C(Cc1n[nH]c(=O)c2ccccc12)Nc1ccc(Br)c(C(F)(F)F)c1 | 130 nM | 32 nM | –
10 | Cn1nc(CC(=O)Nc2cccc(Cl)c2)c2ccccc2c1=O | – | > 5000 nM | –
11 | Cn1nc(CC(=O)NN)c2ccccc2c1=O | – | > 5000 nM | –
12 | Cc1cc(NC(=O)Cc2nn(C)c(=O)c3ccccc23)ccc1C#N | 460 nM | 400 nM | –
13 | COc1cccc(NC(=O)Cc2nn(C)c(=O)c3ccccc23)c1 | – | > 5000 nM | –
14 | Cn1nc(CC(=O)Nc2ccc(Br)c(C(F)(F)F)c2)c2ccccc2c1=O | 48 nM | 24 nM | Ratio EC50 (Toxoplasma gondii [3]): 14; EC50 (Toxoplasma gondii [4]): 300 nM; EC50 (Toxoplasma gondii [5]): 4 µM
15 | Cn1nc(CC(=O)Nc2ccc(Cl)cc2Cl)c2ccccc2c1=O | – | > 5000 nM | –
16 | Cn1nc(CC(=O)Nc2ccc(F)c(C(F)(F)F)c2)c2ccccc2c1=O | 150 nM | 150 nM | –
17 | Cn1nc(CC(=O)Nc2ccc(Br)cc2Br)c2ccccc2c1=O | – | > 5000 nM | –
18 | Cc1cc(NC(=O)Cc2nn(C)c(=O)c3ccccc23)ccc1Cl | 96 nM | 79 nM | –
19 | Cn1nc(CC(=O)Nc2ccc3[nH]c4ccccc4c3c2)c2ccccc2c1=O | – | > 5000 nM | –
20 | Cn1nc(CC(=O)Nc2ccc3occc3c2)c2ccccc2c1=O | 85 nM | 93 nM | –
21 | CC(C)c1ccc(NC(=O)Cc2nn(C)c(=O)c3ccccc23)cc1 | – | > 5000 nM | –
22 | Cn1nc(CC(=O)Nc2cc(F)c(F)c(F)c2)c2ccccc2c1=O | – | > 5000 nM | –
23 | CCn1c2ccccc2c2cc(NC(=O)Cc3nn(C)c(=O)c4ccccc34)ccc21 | – | > 5000 nM | –
24 | Cn1nc(CC(=O)Nc2ccc(F)cc2)c2ccccc2c1=O | – | > 5000 nM | –
25 | COc1ccc(NC(=O)Cc2nn(C)c(=O)c3ccccc23)cc1 | 930 nM | 1000 nM | Kii [6]: 7 µM; Kis [6]: 1.8 µM
26 | Cn1nc(CC(=O)Nc2ccc3ccccc3c2)c2ccccc2c1=O | 140 nM | 63 nM | –

Row | Structure (SMILES) | IC50 [1] | IC50 [2] | also measured
27 | Cn1nc(CC(=O)Nc2ccc(Cl)c(F)c2)c2ccccc2c1=O | 240 nM | 200 nM | –
28 | Cn1nc(CC(=O)Nc2ccc(Cl)c(C(F)(F)F)c2)c2ccccc2c1=O | 25 nM | 13 nM | Activity (Cryptosporidium parvum): inactive; Ratio EC50 (Toxoplasma gondii [3]): 60; EC50 (Toxoplasma gondii [4]): 400 nM; EC50 (Toxoplasma gondii [5]): 23 µM; t1/2 (Liver): 79 min; Kii [7]: 3.4 nM; Kis [7]: 3.4 nM
29 | Cn1nc(CC(=O)Nc2ccc(S(C)(=O)=O)cc2)c2ccccc2c1=O | – | > 5000 nM | –
30 | Cc1cc2cc(NC(=O)Cc3nn(C)c(=O)c4ccccc34)ccc2o1 | 72 nM | 64 nM | –
31 | O=C(Cc1n[nH]c(=O)c2ccccc12)Nc1ccc(Cl)c(C(F)(F)F)c1 | 61 nM | 40 nM | –
32 | Cn1nc(CC(=O)Nc2ccc(Cl)c(Cl)c2)c2ccccc2c1=O | 95 nM | 55 nM | –
33 | Cn1nc(CC(=O)Nc2ccc3oc4ccccc4c3c2)c2ccccc2c1=O | 30 nM | – | Ratio EC50 (Toxoplasma gondii [3]): 7; EC50 (Toxoplasma gondii [4]): 400 nM; EC50 (Toxoplasma gondii [5]): 3 µM
34 | Cn1nc(CC(=O)Nc2cc(Cl)c(Cl)c(Cl)c2)c2ccccc2c1=O | – | > 5000 nM | –
35 | Cn1nc(CC(=O)Nc2ccc3oc4c(c3c2)CCCC4)c2ccccc2c1=O | 150 nM | 20 nM | Ratio EC50 (Toxoplasma gondii [3]): 2; EC50 (Toxoplasma gondii [4]): 500 nM; EC50 (Toxoplasma gondii [5]): 1 µM
36 | COc1ccc(NC(=O)Cc2nn(C)c(=O)c3ccccc23)cc1C(F)(F)F | – | > 5000 nM | –
37 | Cn1nc(CC(=O)Nc2ccc3ocnc3c2)c2ccccc2c1=O | – | > 5000 nM | –
38 | Cn1nc(CC(=O)Nc2ccc(N)c(C(F)(F)F)c2)c2ccccc2c1=O | – | > 5000 nM | –
39 | COc1cc(NC(=O)Cc2nn(C)c(=O)c3ccccc23)ccc1Cl | 40 nM | 33 nM | –
40 | Cn1nc(CC(=O)Nc2ccc(Cl)cc2)c2ccccc2c1=O | 280 nM | 230 nM | –
41 | Cn1nc(CC(=O)Nc2ccc3c(c2)oc2ccccc23)c2ccccc2c1=O | – | > 5000 nM | –
42 | Cn1nc(CC(=O)Nc2ccc(Br)cc2)c2ccccc2c1=O | 130 nM | 130 nM | –
43 | Cn1nc(CC(=O)Nc2cccc(C(F)(F)F)c2)c2ccccc2c1=O | – | > 5000 nM | –
44 | Cn1nc(CC(=O)Nc2ccc(Cl)cc2C(F)(F)F)c2ccccc2c1=O | – | > 5000 nM | –
45 | Cn1nc(CC(=O)Nc2ccc(Br)cc2C(F)(F)F)c2ccccc2c1=O | – | > 5000 nM | –
46 | Cn1nc(CC(=O)Nc2ccc(Br)cc2F)c2ccccc2c1=O | 1700 nM | 1100 nM | –
47 | Cn1nc(CC(=O)Nc2ccc(C#N)cc2)c2ccccc2c1=O | 940 nM | 950 nM | –
48 | COc1ccccc1NC(=O)Cc1nn(C)c(=O)c2ccccc12 | – | > 5000 nM | –
49 | Cn1nc(CC(=O)Nc2ccc(C(F)(F)F)cc2)c2ccccc2c1=O | – | > 5000 nM | –
50 | Cn1nc(CC(=O)Nc2ccc(OC(F)(F)F)cc2)c2ccccc2c1=O | – | > 5000 nM | –
51 | COc1ccc(CNC(=O)Cc2nn(C)c(=O)c3ccccc23)cc1 | – | > 5000 nM | –
52 | Cn1nc(CC(=O)Nc2ccc(C#N)c(C(F)(F)F)c2)c2ccccc2c1=O | 52 nM | 54 nM | –
